Laboratory results: ChEMBL document CHEMBL5058577, “EUbOPEN Chemogenomics Library 2 (Multiplex)” (2022)

Test system: U2OS
Test: Multiplex assay against U2OS
Assay type: toxicity, cell-based
Settings: human
Outline: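 Compound was added to live cells that had been stained at seeding with Hoechst33342, BioTracker Green Microtubule Cytoskeleton Dye, MitoTracker Red and Annexin V Alexa Fluor 680, and imaging followed on a CQ1 microscope at 37°C and 5% CO2. CellPathfinder machine-learning gating divided cells into Hoechst high-intensity objects or normal cells, normal cells into healthy, pyknosed or fragmented nuclei, and pyknosed cells into mitotic or apoptotic. Tubulin, mitochondrial-mass and membrane-permeability phenotypes are per cents of healthy-nucleus cells.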

[1] = 12 h, 1 µM, compound concentration 1 uM, replicate 1
[2] = 12 h, 1 µM, compound concentration 1 uM, replicate 2
[3] = 12 h, 10 µM, compound concentration 10 uM, replicate 1
[4] = 12 h, 10 µM, compound concentration 10 uM, replicate 2
[5] = 24 h, 1 µM, compound concentration 1 uM, replicate 1
[6] = 24 h, 1 µM, compound concentration 1 uM, replicate 2
[7] = 24 h, 10 µM, compound concentration 10 uM, replicate 1
[8] = 24 h, 10 µM, compound concentration 10 uM, replicate 2
[9] = 48 h, 1 µM, compound concentration 1 uM, replicate 1
[10] = 48 h, 1 µM, compound concentration 1 uM, replicate 2
[11] = 48 h, 10 µM, compound concentration 10 uM, replicate 1
[12] = 48 h, 10 µM, compound concentration 10 uM, replicate 2

## O=c1ccc2ccc(OCCCCN3CCN(c4cccc5sccc45)CC3)cc2[nH]1 [BREXPIPRAZOLE]
[1]
  Population Apoptotic (%): 73%
  Population Fragmented Nuclei (%): 23%
  Population Healthy Nuclei (%): 62%
  Population Hoechst High Intensity Objects (%): 6%
  Population Membrane Permeable-Phenotype (%): 40%
  Population Mitochondria Different-Phenotype (%): 19%
  Population Mitotic Cells (%): 26%
  Population Normal (%): 93%
  Population Pyknosed Nuclei (%): 13%
  Population Tubulin-Different-Phenotype (%): 36%
  Total Cell Count: 178
[2]
  Population Apoptotic (%): 55%
  Population Fragmented Nuclei (%): 16%
  Population Healthy Nuclei (%): 69%
  Population Hoechst High Intensity Objects (%): 2%
  Population Membrane Permeable-Phenotype (%): 32%
  Population Mitochondria Different-Phenotype (%): 24%
  Population Mitotic Cells (%): 44%
  Population Normal (%): 97%
  Population Pyknosed Nuclei (%): 14%
  Population Tubulin-Different-Phenotype (%): 30%
  Total Cell Count: 126
[3]
  Population Apoptotic (%): 86%
  Population Fragmented Nuclei (%): 31%
  Population Healthy Nuclei (%): 27%
  Population Hoechst High Intensity Objects (%): 6%
  Population Membrane Permeable-Phenotype (%): 57%
  Population Mitochondria Different-Phenotype (%): 82%
  Population Mitotic Cells (%): 13%
  Population Normal (%): 93%
  Population Pyknosed Nuclei (%): 41%
  Population Tubulin-Different-Phenotype (%): 83%
  Total Cell Count: 220
[4]
  Population Apoptotic (%): 82%
  Population Fragmented Nuclei (%): 21%
  Population Healthy Nuclei (%): 43%
  Population Hoechst High Intensity Objects (%): 9%
  Population Membrane Permeable-Phenotype (%): 53%
  Population Mitochondria Different-Phenotype (%): 90%
  Population Mitotic Cells (%): 17%
  Population Normal (%): 90%
  Population Pyknosed Nuclei (%): 35%
  Population Tubulin-Different-Phenotype (%): 95%
  Total Cell Count: 109
[5]
  Population Apoptotic (%): 68%
  Population Fragmented Nuclei (%): 26%
  Population Healthy Nuclei (%): 55%
  Population Hoechst High Intensity Objects (%): 3%
  Population Membrane Permeable-Phenotype (%): 19%
  Population Mitochondria Different-Phenotype (%): 22%
  Population Mitotic Cells (%): 31%
  Population Normal (%): 96%
  Population Pyknosed Nuclei (%): 18%
  Population Tubulin-Different-Phenotype (%): 18%
  Total Cell Count: 181
[6]
  Population Apoptotic (%): 66%
  Population Fragmented Nuclei (%): 12%
  Population Healthy Nuclei (%): 67%
  Population Membrane Permeable-Phenotype (%): 22%
  Population Mitochondria Different-Phenotype (%): 28%
  Population Mitotic Cells (%): 33%
  Population Pyknosed Nuclei (%): 19%
  Population Tubulin-Different-Phenotype (%): 16%
  Total Cell Count: 128
[7]
  Population Apoptotic (%): 93%
  Population Fragmented Nuclei (%): 30%
  Population Healthy Nuclei (%): 25%
  Population Hoechst High Intensity Objects (%): 13%
  Population Membrane Permeable-Phenotype (%): 47%
  Population Mitochondria Different-Phenotype (%): 67%
  Population Mitotic Cells (%): 6%
  Population Normal (%): 86%
  Population Pyknosed Nuclei (%): 44%
  Population Tubulin-Different-Phenotype (%): 76%
  Total Cell Count: 213
[8]
  Population Apoptotic (%): 91%
  Population Fragmented Nuclei (%): 19%
  Population Healthy Nuclei (%): 26%
  Population Hoechst High Intensity Objects (%): 22%
  Population Membrane Permeable-Phenotype (%): 56%
  Population Mitochondria Different-Phenotype (%): 86%
  Population Mitotic Cells (%): 8%
  Population Normal (%): 77%
  Population Pyknosed Nuclei (%): 54%
  Population Tubulin-Different-Phenotype (%): 91%
  Total Cell Count: 112
[9]
  Population Apoptotic (%): 64%
  Population Fragmented Nuclei (%): 21%
  Population Healthy Nuclei (%): 61%
  Population Hoechst High Intensity Objects (%): 4%
  Population Membrane Permeable-Phenotype (%): 9%
  Population Mitochondria Different-Phenotype (%): 12%
  Population Mitotic Cells (%): 35%
  Population Normal (%): 95%
  Population Pyknosed Nuclei (%): 16%
  Population Tubulin-Different-Phenotype (%): 8%
  Total Cell Count: 240
[10]
  Population Apoptotic (%): 73%
  Population Fragmented Nuclei (%): 22%
  Population Healthy Nuclei (%): 56%
  Population Hoechst High Intensity Objects (%): 2%
  Population Membrane Permeable-Phenotype (%): 34%
  Population Mitochondria Different-Phenotype (%): 31%
  Population Mitotic Cells (%): 26%
  Population Normal (%): 97%
  Population Pyknosed Nuclei (%): 21%
  Population Tubulin-Different-Phenotype (%): 18%
  Total Cell Count: 161
[11]
  Population Apoptotic (%): 96%
  Population Fragmented Nuclei (%): 45%
  Population Healthy Nuclei (%): 12%
  Population Hoechst High Intensity Objects (%): 26%
  Population Membrane Permeable-Phenotype (%): 45%
  Population Mitochondria Different-Phenotype (%): 30%
  Population Mitotic Cells (%): 3%
  Population Normal (%): 73%
  Population Pyknosed Nuclei (%): 41%
  Population Tubulin-Different-Phenotype (%): 40%
  Total Cell Count: 215
[12]
  Population Apoptotic (%): 100%
  Population Fragmented Nuclei (%): 29%
  Population Healthy Nuclei (%): 14%
  Population Hoechst High Intensity Objects (%): 32%
  Population Membrane Permeable-Phenotype (%): 70%
  Population Mitochondria Different-Phenotype (%): 90%
  Population Mitotic Cells (%): 0%
  Population Normal (%): 67%
  Population Pyknosed Nuclei (%): 56%
  Population Tubulin-Different-Phenotype (%): 90%
  Total Cell Count: 105
